Data reported in PMC4655421 (ACS Chemical Biology, 2015).
Values joined by “and” are separate entries in the source; they are usually repeats but may differ in a detail not shown here. Equal entries are not always repeated. Blank lines part the entries; values can stand above or below the compound they belong to.

Assays:
Rho-MatB [1] = biological target: T1, Rho-MatB (Rhodopseudomonas palustris, UniProt Q6ND88, C106A/K488A/Q457C/R286C); assay: Fluorescence of Rho-MatB with various ligands; assay type: binding; settings: in words
T1 sequence (Q6ND88 1-503 C106A/R286C/Q457C/K488A): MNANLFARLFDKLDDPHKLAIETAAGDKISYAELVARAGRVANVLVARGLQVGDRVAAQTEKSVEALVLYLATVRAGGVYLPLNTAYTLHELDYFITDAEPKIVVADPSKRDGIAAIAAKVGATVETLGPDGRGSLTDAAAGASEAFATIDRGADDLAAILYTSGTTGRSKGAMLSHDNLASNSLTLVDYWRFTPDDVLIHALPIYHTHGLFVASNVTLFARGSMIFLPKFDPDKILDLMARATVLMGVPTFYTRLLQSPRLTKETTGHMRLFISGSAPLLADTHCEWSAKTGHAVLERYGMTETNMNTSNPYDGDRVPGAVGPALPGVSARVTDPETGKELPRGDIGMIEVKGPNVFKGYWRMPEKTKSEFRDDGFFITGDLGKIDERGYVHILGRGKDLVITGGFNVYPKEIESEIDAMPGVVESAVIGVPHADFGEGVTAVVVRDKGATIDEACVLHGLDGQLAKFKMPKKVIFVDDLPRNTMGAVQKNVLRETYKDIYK

Rho-MatB [2] = biological target: T1, Rho-MatB; assay: Fluorescence titration of nucleotides to Rho-MatB; assay type: binding
Rho-MatB [3] = biological target: T1, Rho-MatB; assay: ATP titration of Rho-MatB in the presence of other nucleotides; assay type: binding; settings: for fluorescence ratio of ATP titration: 1 μM Rho-MatB titrated with ATP in presence of 100 μM of the named nucleotide
Summary of the method: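 ATP was titrated into 1 μM labelled sensor, alone or with 100 μM ADP, dATP, ATPγS or AMP-PNP. Buffer was Hepes pH 7.0 / NaCl / MgCl2 / BSA, with excitation at 553 nm and emission at 571 nm. Dilution-corrected data were fitted to a quadratic binding equation to give the apparent Kd for ATP and the fluorescence ratio.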

Rho-MatB [4] = biological target: T1, Rho-MatB; assay: Stopped-flow association and dissociation kinetics of Rho-MatB and ATP; assay type: binding; settings: 25 °C
Summary of the method: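 Stopped-flow fluorescence at 25 °C in Hepes pH 7.0, NaCl, MgCl2, BSA buffer. In one format, a range of sensor concentrations in 10-fold excess over ATP gave single-exponential traces, with at least three traces averaged at 1.3 and 2.5 μM. In the other, 0.25 μM sensor was mixed with excess ATP, giving biphasic traces. kobs (fast phase) was plotted against the excess reactant; linear-regression slope gave association and intercept gave dissociation.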

RpMatB K488A = settings: read-out: Kd for ATP; unlabeled RpMatB K488A; cited from earlier work
ATeam = ATeam biosensor; cited from earlier work
pyruvate kinase = pyruvate kinase (Oryctolagus cuniculus, UniProt P11974); assay: Steady-state ATP production by pyruvate kinase monitored by Rho-MatB; assay type: biochemical, rabbit
pyruvate kinase, sequence (P11974 whole entry): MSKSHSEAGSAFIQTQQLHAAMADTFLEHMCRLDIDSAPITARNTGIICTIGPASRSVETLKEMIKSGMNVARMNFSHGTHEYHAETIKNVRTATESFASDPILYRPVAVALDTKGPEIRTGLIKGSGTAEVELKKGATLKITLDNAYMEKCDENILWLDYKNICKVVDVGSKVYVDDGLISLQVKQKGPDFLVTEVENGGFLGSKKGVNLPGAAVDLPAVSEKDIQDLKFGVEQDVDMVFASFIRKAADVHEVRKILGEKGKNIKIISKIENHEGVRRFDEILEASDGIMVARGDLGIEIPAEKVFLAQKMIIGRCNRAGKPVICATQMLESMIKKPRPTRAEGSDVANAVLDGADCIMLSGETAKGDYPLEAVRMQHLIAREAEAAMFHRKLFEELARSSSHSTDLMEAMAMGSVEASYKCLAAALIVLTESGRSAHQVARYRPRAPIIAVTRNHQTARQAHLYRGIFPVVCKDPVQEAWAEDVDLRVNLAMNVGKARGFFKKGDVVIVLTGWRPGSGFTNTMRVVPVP

[5] = 0.25 μM Rho-MatB, ATP in large excess
[6] = Rho-MatB in 10-fold excess over ATP

Structure (SMILES): O=C(O)CC(=O)O [malonate]
effect on the MgATP-induced fluorescence increase (Rho-MatB [1]): did not inhibit
effect on the fluorescence of Rho-MatB (Rho-MatB [1]): no effect

Structure (SMILES): Nc1ncnc2c1ncn2[C@@H]1O[C@H](CO[P@](=O)(O)O[P@](=O)(O)O[P@@](=O)(O)S)[C@@H](O)[C@H]1O [ATPγS, adenosine 5′-(γ-thio)triphosphate]
Kd (Rho-MatB [2]): 16.2 ± 0.8 µM
fluorescence ratio of ATP titration (Rho-MatB [3]): 1.9
increase of apparent Kd for ATP (Rho-MatB [3]; fixed concentration of the named nucleotide): ~5 fold

Structure (SMILES): Nc1nc2c(ncn2[C@@H]2O[C@H](COP(=O)(O)OP(=O)(O)O)[C@@H](O)[C@H]2O)c(=O)[nH]1 [GDP]
effect on the fluorescence of Rho-MatB (Rho-MatB [1]): did not significantly affect the fluorescence

Structure (SMILES): Nc1ncnc2c1ncn2[C@@H]1O[C@H](COP(=O)(O)OP(=O)(O)NP(=O)(O)O)[C@@H](O)[C@H]1O [AMP-PNP, adenosine 5′-(β,γ-imido)triphosphate]
fluorescence ratio of ATP titration (Rho-MatB [3]): 2.4

Structure (SMILES): Nc1ncnc2c1ncn2[C@@H]1O[C@H](COP(=O)(O)OP(=O)(O)OP(=O)(O)O)[C@@H](O)[C@H]1O [ATP]
higher affinity for ATP than ADP (Rho-MatB [2]; Rho-MatB): 67 fold
increase in fluorescence intensity on ATP binding (Rho-MatB [2]; excitation 553 nm, emission 575 nm, 1 μM Rho-MatB): 3.7 fold
association rate constant (fast phase) (Rho-MatB [4]; [5]): 1.83 ± 0.02 μM^–1 s^–1 and 1.8 μM^–1 s^–1
intercept (dissociation rate constant, fast phase) (Rho-MatB [4]; [5]): 8.15 ± 0.17 s^–1 and 8.2 s^–1
association rate constant (Rho-MatB [4]; [6]): 0.72 μM^–1 s^–1
intercept (dissociation rate constant) (Rho-MatB [4]; [6]): 8.0 s^–1 and 7.95 ± 0.18 s^–1
Kd (RpMatB K488A): 0.31 µM
higher affinity for ATP than ADP (ATeam): 30 fold

Structure (SMILES): Nc1ncnc2c1ncn2[C@@H]1O[C@H](COP(=O)(O)O)[C@@H](O)[C@H]1O [AMP]
effect on the fluorescence of Rho-MatB (Rho-MatB [1]): did not significantly affect the fluorescence

Structure (SMILES): Nc1nc2c(ncn2[C@@H]2O[C@H](COP(=O)(O)OP(=O)(O)OP(=O)(O)O)[C@@H](O)[C@H]2O)c(=O)[nH]1 [GTP]
effect on the fluorescence of Rho-MatB (Rho-MatB [1]): did not significantly affect the fluorescence

average Vmax (pyruvate kinase; n = 5): 0.0190 ± 0.0004 μM s^–1
Structure (SMILES): C=C(OP(=O)(O)O)C(=O)O [phosphoenolpyruvate]
average specific activity (pyruvate kinase): 0.76 μM s^–1 U^–1 mL and 0.76 ± 0.02 μM s^–1 U^–1 mL

Structure (SMILES): Nc1ncnc2c1ncn2[C@@H]1O[C@H](COP(=O)(O)OP(=O)(O)O)[C@@H](O)[C@H]1O [ADP]
fluorescence ratio of ATP titration (Rho-MatB [3]): 3.0

Structure (SMILES): CC(C)(COP(=O)(O)OP(=O)(O)OC[C@H]1O[C@@H](n2cnc3c(N)ncnc32)[C@H](O)[C@@H]1OP(=O)(O)O)[C@@H](O)C(=O)NCCC(=O)NCCS [coenzyme A]
effect on the MgATP-induced fluorescence increase (Rho-MatB [1]): did not inhibit
effect on the fluorescence of Rho-MatB (Rho-MatB [1]): no effect

Structure (SMILES): Nc1ncnc2c1ncn2[C@H]1C[C@H](O)[C@@H](COP(=O)(O)OP(=O)(O)OP(=O)(O)O)O1 [dATP]
fluorescence ratio of ATP titration (Rho-MatB [3]): 2.3
